Laboratory results from ChEMBL document CHEMBL1153516, “Influence of the side chain next to C-terminal benzimidazole in opioid pseudopeptides containing the Dmt-Tic pharmacophore” (J Med Chem, 2009).
Non-standard residues stand in square brackets, D forms with d. Residues, ends and D or L forms follow the SMILES beside them. Dmt = Cc1cc(O)cc(C)c1C[C@H](N)C(=O)O; Tic = O=C(O)[C@@H]1Cc2ccccc2CN1

Biological target: Delta-type opioid receptor (Mus musculus, UniProt P32300)
Test: Antagonist activity against delta opioid receptor in mouse vas deferens assessed as effect on deltorphin 2-induced contraction
Format: functional, tissue-based
Settings: read-out: pA2 (converted)
How it was run: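 pA2 was measured against the δ agonist deltorphin II in mouse vas deferens and determined by the Kosterlitz and Watt method.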

Chain of Delta-type opioid receptor (P32300 whole entry): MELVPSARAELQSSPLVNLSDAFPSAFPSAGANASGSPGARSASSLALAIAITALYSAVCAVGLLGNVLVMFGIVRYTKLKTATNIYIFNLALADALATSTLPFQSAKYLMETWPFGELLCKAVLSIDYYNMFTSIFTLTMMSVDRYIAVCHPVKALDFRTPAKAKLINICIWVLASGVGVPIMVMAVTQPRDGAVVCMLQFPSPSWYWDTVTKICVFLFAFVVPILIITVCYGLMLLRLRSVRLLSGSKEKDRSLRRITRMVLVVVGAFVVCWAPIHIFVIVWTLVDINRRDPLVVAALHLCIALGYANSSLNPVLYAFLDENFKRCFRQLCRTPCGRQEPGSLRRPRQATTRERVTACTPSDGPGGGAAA

SMILES: Cc1cc(O)cc(C)c1C[C@H](N)C(=O)N1Cc2ccccc2C[C@H]1C(=O)N[C@@H](Cc1ccccc1)C(=O)N[C@@H](Cc1ccccc1)C(=O)O (H-[Dmt][Tic]FF-OH)
- Kb: 0.2 nM
